Assay outcomes from PubChem BioAssay.
The list is not random: actives were taken first. Their share in the collection is about 5.7%.
SKKanGAS inh = inhibitors of SKKanGAS S. pyogenes growth in kanamycin (SK-promoter or general growth effect); BacTiter-Glo, 6 h; inhibition, % at 7.5 µM; 300,000 tested, 1.3% active; AID 1662;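 active = mean replicate score, as percent of positive control median, at least 50; inconclusive = mean below 50 but one replicate at or above 50; inactive = mean and every replicate below 50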;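 also: strain carries kanamycin resistance gene driven by streptokinase promoter and grows in 40 µg/ml kanamycin; loss of luminescence reflects streptokinase promoter inhibition or plain growth inhibition; 0% = median of DMSO wells and 100% = positive control at its reference dose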
Mdm2 MdmX PPI = human Mdm2/MdmX binding inhibition; O15151+Q00987; SaOS-2 split-luciferase Mdm2/MdmX complementation, luminescence; inhibition, % at 8 µM; 330,000 tested, 3% active; AID 485346;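 active = inhibition of at least 50% at 8 µM in the primary screen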
Target sequence (O15151 whole entry, looked up): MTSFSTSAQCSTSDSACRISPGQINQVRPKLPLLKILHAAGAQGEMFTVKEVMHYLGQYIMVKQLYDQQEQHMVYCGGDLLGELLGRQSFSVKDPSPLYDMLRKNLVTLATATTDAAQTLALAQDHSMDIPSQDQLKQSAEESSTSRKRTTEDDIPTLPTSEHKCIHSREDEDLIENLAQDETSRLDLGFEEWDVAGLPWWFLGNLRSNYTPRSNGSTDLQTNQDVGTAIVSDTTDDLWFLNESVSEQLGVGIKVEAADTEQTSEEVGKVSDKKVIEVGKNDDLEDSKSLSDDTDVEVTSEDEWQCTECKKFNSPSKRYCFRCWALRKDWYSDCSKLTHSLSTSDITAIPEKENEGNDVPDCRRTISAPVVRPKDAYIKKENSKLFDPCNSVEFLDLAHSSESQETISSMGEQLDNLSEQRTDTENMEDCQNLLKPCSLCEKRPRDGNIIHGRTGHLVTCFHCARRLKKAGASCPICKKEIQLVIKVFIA
Target sequence (Q00987 whole entry, looked up): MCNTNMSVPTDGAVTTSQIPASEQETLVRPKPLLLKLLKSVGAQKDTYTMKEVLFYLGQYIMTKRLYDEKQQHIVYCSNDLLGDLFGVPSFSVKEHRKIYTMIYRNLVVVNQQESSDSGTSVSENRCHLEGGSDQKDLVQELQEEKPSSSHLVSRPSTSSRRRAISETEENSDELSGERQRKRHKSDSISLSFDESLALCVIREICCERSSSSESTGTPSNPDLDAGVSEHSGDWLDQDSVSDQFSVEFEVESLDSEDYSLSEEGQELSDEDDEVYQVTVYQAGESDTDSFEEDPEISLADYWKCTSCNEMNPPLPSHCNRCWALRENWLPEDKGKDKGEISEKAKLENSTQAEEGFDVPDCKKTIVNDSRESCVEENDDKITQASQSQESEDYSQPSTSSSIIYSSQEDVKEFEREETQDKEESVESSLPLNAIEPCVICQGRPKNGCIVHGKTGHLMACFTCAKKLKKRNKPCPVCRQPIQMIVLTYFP
Calb FLC = C. albicans growth modulation with fluconazole. C. albicans CaCi-2 (fluconazole-resistant clinical isolate) + fluconazole, Alamar Blue growth, 48 h. growth inhibition, % (no concentration beside the values). 300,000 tested, 0.57% active;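 active = growth inhibition above about 58% in most replicates, limit read from the data, passing the limit was not always enough; inconclusive = exactly half the replicates above a set limit; inactive = most replicates below a set limit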;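 also: all wells also contain fluconazole at 8 µg/ml as a sub-toxic cotreatment; 0% = median of DMSO wells and 100% = median of geldanamycin control wells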
T cruzi inh = blocks replication of Trypanosoma cruzi. 300,000 tested, 1.4% active. T. cruzi beta-gal in NIH3T3, luminescence, 90 h. AID 1885. inhibition, % (concentration not given with the values);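 active = mean inhibition across valid replicates above about 55%, limit read from the data; inconclusive = mean below that limit but half or more replicates reach it; inactive = mean below it, under half of replicates reach it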;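 also: signal also drops with host cell toxicity which is not excluded here; 0% = plate median of DMSO wells and 100% = zero luminescence signal; higher percent means less beta-gal luminescence so fewer parasites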
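System: mouse NIH/3T3 fibroblasts infected with β-gal-expressing T. cruzi Tulahuen C4 / Input: NIH/3T3 cells, 5,000 per well / Buffer or medium: Low-serum DMEM with 2% FBS / Probe or stimulus: 5000 reporter trypomastigotes per well / Schedule: ≥90 h infection period, 3 h prior cell attachment / Measured by: GalScreen luminescence, 60 min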
Beta apoptosis = beta cell apoptosis inhibition; INS-1E cytokine-induced death, ATP luminescence, 48 h; percent of positive-control rescue, neutral wells zero; protection from apoptosis, % (concentration not given with the values); 300,000 tested, 0.8% active; AID 435005;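 active = Every replicate reaches about 75%, or at least half do and their mean reaches it too, limit read from the data; inconclusive = At least half of replicates reach the limit but their mean does not; inactive = Under half of replicates reach the limit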;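 also: 0% = cytokine-treated negative control wells and 100% = positive control rescue; higher means more ATP so stronger rescue from cytokine killing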
CSC inhib = cancer stem cell inhibition; cancer stem cell-like cells viability, luminescence; inhibition, % at 7.5 µM; 300,000 tested, 1.1% active; AID 2717; in the data active = inhibition above about 75%; inconclusive = no clear call, values can overlap the other calls; tested in HMLE shEcad cells
The depositor's hits bear a star; ? = inconclusive; . = no result shown; ! = repeats disagree.

SMILES	SKKanGAS inh	Mdm2 MdmX PPI	Calb FLC	T cruzi inh	Beta apoptosis	CSC inhib
O=C(CC12CC3CC(CC(Br)(C3)C1)C2)NC1CCCC1	0.0	-5.2	-13.2	-8.2	-4.7	-4.1
c1ccc(CC2CCN(c3ncnc4sccc34)CC2)cc1	27.7	.	96.8*	13.2	.	.
CC[C@]12c3[nH]c4ccc(Cl)cc4c3CCN1C(=O)[C@@H](CC(=O)NCCC1=CCCCC1)C[C@@H]2C(=O)N1CCN(C(=O)C2CC2)CC1	.	33.4	.	.	.	.
CC1=NN(c2nc(-c3ccc(C)cc3)cs2)C(=O)C1N=Nc1ccc(C(N)=O)cc1 (stereo unspecified)	23.1	.	21.1	-7.0	78.5*	-15.9
O=S(=O)(CC(CN1CCCCC1)N1CCCCC1)c1ccc2ccccc2c1 (stereo unspecified)	-0.2	.	-3.8	70.6*	.	.
Cc1cc(C(F)F)nn1CC(=O)NC1C(=O)N2C(C(=O)O)=C(CSc3nnnn3C)CSC12 (stereo unspecified)	119.0*	0.5	-1.5	1.8	1.3	-1.8
NC(=S)N/N=C/c1ccc2ccccc2c1	-24.0	17.5	-26.6	58.4*	6.0	-0.5
Cc1ccc(O)c(N=NC2=C(O)CC(C)(C)CC2=O)c1	0.9	47.2	85.4*	-0.7	.	25.9
CC(C)c1ccc(NC(=O)CCc2ccccc2)cc1	2.1	34.8	0.5	2.7	18.8	?
CCN1CCN(c2ccc(S(=O)(=O)N3CCCCC3)cc2NC(=O)COc2ccccc2)CC1	-1.2	29.7	-5.8	58.2*	.	-5.6
Cc1ccc(OCC(=O)N(C)C2CCCCC2)c([N+](=O)[O-])n1	.	7.6	.	.	3.5	.
C/C(=N\NC(=O)c1ccccc1F)c1cccc(NC(=O)c2ccc(C)cc2)c1	5.2	-26.0	-2.7	2.3	-1.2	11.0
CCOc1ccc(N(C)S(=O)(=O)c2cc(-c3cc(C)no3)ccc2C(C)C)cc1	-10.4	27.3	19.9	46.2	63.2	17.1
O=C(Nc1ccccc1N1CCOCC1)c1cc(F)cc(F)c1	-2.3	-30.7	97.1*	-12.9	-5.4	-2.3
O=C(OCC1OC2C(Oc3nc(=O)ccn32)C1O)c1ccccc1 (stereo unspecified)	1.2	5.3	0.3	5.5	2.2	-8.5
Cn1ccnc1SCC(=O)Nc1ccc(Br)cc1C(F)(F)F	19.0	1.8	-10.7	2.6	-0.5	6.3
Cc1cc2ccccc2n1CCNC(=O)COc1ccccc1	10.7	19.7	-6.7	57.6*	4.2	5.2
N=C1S/C(=C\c2ccc(-c3cccc(Cl)c3)o2)C(=O)N1c1nccs1	131.0*	.	-8.1	16.5	71.7	65.2
Nc1ccc(-c2ccc(N)cc2C(F)(F)F)c(C(F)(F)F)c1	60.0*	25.5	-7.7	27.5	-4.7	3.8
COc1cc([N+](=O)[O-])cc(/C=C2/SC(=S)N(Cc3ccccc3)C2=O)c1O	41.0	.	?	10.6	17.4	92.2*
O=C(CN(c1cccc(Cl)c1)S(=O)(=O)c1ccc(Cl)cc1)NCc1ccccn1	-3.2	9.1	4.6	24.8	5.1	7.3
COCCCn1c(=O)/c(=C\c2ccccc2OC(F)F)s/c1=C(/C#N)C(=O)NC(C)C	8.9	-14.1	0.3	13.9	1.2	1.1
NC(=O)c1c(NC(=O)c2ccco2)sc2c1CCC2	-11.6	-75.5	92.0*	-11.6	-7.8	-3.5
COc1cc(/C=C2/SC(=S)N(Cc3ccccc3)C2=O)cc(Cl)c1O	73.2*	.	-7.4	1.0	38.0	116.8*
c1ccc2c(c1)CC/C2=N/Nc1nc2ccccc2[nH]1	38.0	-117.2	0.6	66.9*	.	.
SMILES	SKKanGAS inh	Mdm2 MdmX PPI	Calb FLC	T cruzi inh	Beta apoptosis	CSC inhib
Clc1ccc(-c2c[n+](Cc3ccc(Br)cc3)c3n2CCCCC3)cc1	7.0	21.3	106.4*	51.8	48.4	5.6
Cc1cc(C)c(-c2noc(C(=O)OC(C)(C)C)c2C(=O)OC(C)(C)C)c(C)c1	71.5*	9.2	-2.6	26.4	4.2	-1.8
O=[N+]([O-])c1ccc(N2N=C(c3ccco3)CC2c2ccccc2)cc1 (stereo unspecified)	18.9	13.1	-4.7	12.9	13.5	16.2
CCCCCc1c(C)c(C#N)c2nc3ccccc3n2c1-n1ccnc1C	1.1	1.4	-6.2	12.7	1.7	-12.5
CC1Sc2ccc(S(=O)(=O)N(C)Cc3ccccc3)cc2NC1=O (stereo unspecified)	-4.3	15.2	-20.6	-15.5	-1.4	-19.5
C/C(=N\NC(=O)c1nnn(-c2nonc2N)c1CN(C)c1ccccc1)c1ccccn1	23.6	.	.	31.0	86.0*	105.0*
Oc1ccc(Br)cc1-c1cc(-c2ccccc2)n[nH]1	80.3*	39.1	7.6	3.2	20.8	120.4*
COc1cccc(-c2ncc3ccccc3c2COC(=O)c2ccc(C(F)(F)F)cc2)c1	.	26.8	.	.	-0.4	7.8
Cc1c(Cl)cccc1NC(=O)COC(=O)c1c2c(nc3ccccc13)CCN(Cc1ccccc1)C2	30.6	37.6	-12.0	67.6*	14.6	26.1
CCc1nnc(NC(=O)c2cccc(C(=O)Nc3nnc(CC)s3)n2)s1	99.0*	.	-6.2	31.9	76.2*	40.2
Cc1nc(N2CCCCC2)c2c(C)c(C(=O)Nc3cccc(C(F)(F)F)c3)sc2n1	42.8	29.5	22.2	64.6*	27.0	.
COc1cccc(N=c2oc3c(C)ncc(CO)c3cc2C(=O)Nc2ccccc2OC)c1	3.2	.	17.4	-7.4	.	.
CCOC(=O)/C(C(=O)Nc1ccccc1Cl)=C1/NC(C)(C)Cc2ccccc21	1.0	2.7	6.0	-1.1	-3.1	4.0
COc1cccc(C(=O)NC(=S)Nc2ccccc2N2CCOCC2)c1	38.6	43.8	4.9	-2.6	7.9	115.6*
NC(=O)C1CCN(C(=O)C(=O)c2cn(CC(=O)N3CCCCCC3)c3ccccc23)CC1	11.1	-11.0	-5.3	61.9*	2.0	7.8
Cn1c(=O)n(Cc2ccc(F)cc2)c(=O)c2c1nc1n2CCCN1C1CCCCC1	11.0	43.1	4.5	34.0	10.7	78.2*
CC(C)c1nc(C(=O)N2CCCC(N3CCN(c4cccc(Cl)c4)CC3)C2)cs1 (stereo unspecified)	0.6	-4.0	-7.1	6.4	-3.7	3.9
COc1ccc(-c2cc(C3CCN(Cc4ccc([N+](=O)[O-])cc4)CC3)[nH]n2)cc1	4.0	40.3	7.9	85.1*	4.7	37.5
O=Cc1cn(CC(=O)N2CCCCC2)c2ccccc12	1.5	-6.2	4.0	-39.1	7.4	-4.1
Cc1ccc(S(=O)(=O)N2CCN(CCOc3c(Cl)cccc3Cl)CC2)cc1C	.	15.6	.	.	-0.4	.
Cc1ccc(NC(=O)CCN2CC(C)OC(C)C2)cc1C (stereo unspecified)	1.3	0.5	-0.1	-6.0	-1.8	-8.9
COc1ccc(N2C(=O)N3[C@H](c4ccc(Cl)cc4)[C@@H]4C(=O)N(C5CCCCC5)C(=O)[C@@H]4[C@]3(Cc3ccc(Cl)cc3)C2=O)cc1	1.8	47.1	-3.8	0.1	-2.5	7.1
COc1ccc2sc(-c3ccccc3OC)c(C#Cc3cncn3C)c2c1	.	34.0	.	.	.	.
Nc1ccc(N2CCN(c3ccc(Cl)c(Cl)c3)CC2)cc1	3.5	7.2	-3.4	-21.7	11.2	92.4*
